From ChEMBL document CHEMBL1155597, “Activity of extracts and isolated naphthoquinones from Kigelia pinnata against Plasmodium falciparum” (J Nat Prod, 2000)

What was measured:
Plasmodium falciparum [1] = test: Antimalarial activity after 48 hrs against chloroquine-sensitive Plasmodium falciparum T9-96 by LDH reporter assay; format: functional, organism-based; conditions: T9-96, 48 h
Procedure, shortened: (§1)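 Asexual cultures kept in 5% A+ human red cells in RPMI 1640 with HEPES, glucose, NaHCO3, hypoxanthine, gentamycin and 10% A+ human serum under 1% O2/3% CO2/96% N2 at 37 °C. Ring-stage blood (1% parasitemia, 2% hematocrit) exposed 48 h to compounds at 50 µg/mL to 1.63 ng/mL final (2-fold). Modified LDH read-out: Malstat, then NBT/phenazine ethosulfate, absorbance at 650 nm. Tested twice in triplicate; IC50 ± SD.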

Plasmodium falciparum [2] = test: Antimalarial activity after 48 hrs against chloroquine-resistant Plasmodium falciparum K1 by LDH reporter assay; format: functional, organism-based; conditions: K1, 48 h; procedure, shortened: as §1
KB = test: Cytotoxicity against human KB cells after 48 hrs by MTT assay; format: functional; conditions: read-out: ED50 (the source's name)
Procedure, shortened: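 KB human oral epidermal carcinoma cells in DMEM glutamax-1 + 10% HIFCS, 37 °C, 5% CO2. Log-phase cells seeded at 25 000/well and left 24 h to attach. Compounds added from DMSO (≤0.5% final), 200 to 0.064 μg/mL in 5-fold series, triplicate. After 48 h, MTT added for 4 h, formazan dissolved in DMSO, A540 blank-subtracted. Growth expressed as % of untreated control.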

[3] = Selectivity ratio of ED50 for KB cells to IC50 for Plasmodium falciparum K1; format: ADME, cell-based; conditions: human, KB cells (cytotoxicity) versus Plasmodium falciparum K1
Procedure, shortened: (§2)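 Ratio of KB ED50 to P. falciparum IC50. KB ED50 comes from the 48 h MTT assay. Parasite IC50 comes from a 48 h modified lactate dehydrogenase assay on ring-stage cultures (1% parasitemia, 2% hematocrit, A+ human RBC), 37 °C, 1% O2/3% CO2/96% N2. Compounds tested at 50 μg/mL to 1.63 ng/mL in 2-fold dilutions, twice in triplicate, with NBT/PES read at 650 nm.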

[4] = Selectivity ratio of ED50 for KB cells to IC50 for Plasmodium falciparum T9-96; format: ADME, cell-based; conditions: human, KB cells (cytotoxicity) versus Plasmodium falciparum T9-96; procedure, shortened: as §2

## CC1=C2C=C3C(=O)c4ccc(O)cc4C(=O)C3(O)C(C)=C2CC1 (stereo unspecified) [KIGELINOL]
Plasmodium falciparum [1]
  IC50: 15.2 µM
Plasmodium falciparum [2]
  IC50: 16.7 µM
KB
  EC50: 148 µM
[3]
  selectivity ratio: 8.88
[4]
  selectivity ratio: 9.74

## CC(O)c1cc2c(o1)C(=O)c1ccccc1C2=O (stereo unspecified)
Plasmodium falciparum [1]
  IC50: 0.718 µM
Plasmodium falciparum [2]
  IC50: 0.627 µM
KB
  EC50: 3.9 µM
[3]
  selectivity ratio: 6.18
[4]
  selectivity ratio: 5.4

## CCN(CC)CCCC(C)Nc1ccnc2cc(Cl)ccc12 (stereo unspecified) [CHLOROQUINE PHOSPHATE]
KB
  EC50: 43.9 µM

## CC1=C2C=C3C(=O)c4cc(O)ccc4C(=O)C3(O)C(C)=C2CC1 (stereo unspecified) [ISOKIGELINOL]
Plasmodium falciparum [1]
  IC50: 11.9 µM
Plasmodium falciparum [2]
  IC50: 15.2 µM
KB
  EC50: 167 µM
[3]
  selectivity ratio: 12.7
[4]
  selectivity ratio: 14

## C[C@]12CC[C@@H]3[C@H]1C=C1C(=O)c4cc(O)ccc4C(=O)[C@@]1(O2)[C@]3(C)C=O [ISOPINNATAL]
Plasmodium falciparum [1]
  IC50: 1.55 µM
Plasmodium falciparum [2]
  IC50: 0.763 µM
KB
  EC50: 14.8 µM
[3]
  selectivity ratio: 19.4
[4]
  selectivity ratio: 9.54
